Screens: PubChem, several laboratories
NOD2 RIPK2 PPI – NOD2-RIPK2 protein interaction inhibition | CHO BLA complementation NOD2-RIPK2, CCF4 ratio | inhibition, % at 4.98 µM | hit rate 0.38% among 360,000 | AID 624267; in the data active = inhibition above about 21%
TLR4-MyD88 BLA – inhibitors of human TLR4-MyD88 binding. O00206+Q99836. HeLa CL3-4 TLR4/MyD88 BLA complementation, FRET ratio. inhibition, % at 8.4 µM. hit rate 0.18% among 200,000. AID 861; in the data active = inhibition above about 25%
Target sequence (O00206 whole entry, looked up): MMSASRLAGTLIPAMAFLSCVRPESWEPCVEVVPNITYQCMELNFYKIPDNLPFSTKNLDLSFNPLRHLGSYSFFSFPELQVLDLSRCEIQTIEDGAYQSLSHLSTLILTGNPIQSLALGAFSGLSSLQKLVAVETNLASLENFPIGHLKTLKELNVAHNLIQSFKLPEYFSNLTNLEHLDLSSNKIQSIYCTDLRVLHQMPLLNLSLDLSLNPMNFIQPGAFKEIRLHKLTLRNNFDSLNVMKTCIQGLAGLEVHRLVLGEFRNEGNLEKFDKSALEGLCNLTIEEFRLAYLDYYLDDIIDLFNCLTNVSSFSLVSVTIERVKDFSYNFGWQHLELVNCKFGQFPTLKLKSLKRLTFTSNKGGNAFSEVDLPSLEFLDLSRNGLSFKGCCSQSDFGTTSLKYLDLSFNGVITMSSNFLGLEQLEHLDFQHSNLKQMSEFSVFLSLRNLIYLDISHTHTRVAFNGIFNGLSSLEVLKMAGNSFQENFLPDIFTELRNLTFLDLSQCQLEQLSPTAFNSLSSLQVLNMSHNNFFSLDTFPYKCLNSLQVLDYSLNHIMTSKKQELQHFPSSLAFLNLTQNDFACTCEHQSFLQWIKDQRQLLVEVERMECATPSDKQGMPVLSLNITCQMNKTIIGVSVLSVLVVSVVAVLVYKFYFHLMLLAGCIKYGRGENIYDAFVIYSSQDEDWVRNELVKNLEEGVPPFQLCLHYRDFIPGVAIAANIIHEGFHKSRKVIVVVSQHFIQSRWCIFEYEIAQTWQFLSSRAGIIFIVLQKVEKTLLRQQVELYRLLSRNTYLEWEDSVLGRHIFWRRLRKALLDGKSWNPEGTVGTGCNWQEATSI
Target sequence (Q99836 whole entry, looked up): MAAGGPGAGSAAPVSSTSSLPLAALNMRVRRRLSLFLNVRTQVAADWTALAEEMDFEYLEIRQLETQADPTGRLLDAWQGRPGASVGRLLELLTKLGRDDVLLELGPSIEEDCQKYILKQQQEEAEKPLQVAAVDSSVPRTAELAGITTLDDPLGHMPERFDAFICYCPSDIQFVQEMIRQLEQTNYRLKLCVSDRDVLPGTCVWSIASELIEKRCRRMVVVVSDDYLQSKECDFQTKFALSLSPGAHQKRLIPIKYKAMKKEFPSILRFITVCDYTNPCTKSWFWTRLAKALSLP
CHOP UPR activ – apoptotic UPR (CHOP) activation. activation, % at 10 µM. AID 449763. CHO-CHOP luciferase reporter, luminescence; percent of tunicamycin response over DMSO baseline. hit rate 0.34% among 330,000;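 active = at 10 µM dose, activation of 40% or more, normalized to positive control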
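Dosing – one dose, 10 µM in 0.5% DMSO · System – CHO-CHOP cells, stable luciferase reporter of PERK-eIF2a-CHOP signalling · Input – 500 cells/well · Control set – tunicamycin 10 µg/mL final as positive, DMSO-only wells as negative · Timing – 6 h compound treatment, 37 °C · Measure – % activation vs tunicamycin · Technique – luminescence read with Steady-Glo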
UPR XBP1 act – activators of adaptive arm of unfolded protein response (XBP1); hit rate 0.33% among 330,000; CHO-XBP1 luciferase reporter, IRE1-XBP1 UPR activation, luminescence; percent of tunicamycin response, DMSO as zero; activation, % at 20 µM; AID 463104;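 active = versus positive control, 20 µM dose yields 30% or more activation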
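Material: CHO cell line with stable XBP1 luciferase reporter; buffer or medium: F12 medium containing 10% fetal bovine serum; compound: single point, 20 µM final compound, 1% DMSO; incubation: 6 h treatment, 37 °C; measured by: glow luminescence from Steady-Glo reagent; evaluation: activation, % of tunicamycin; control set: tunicamycin high, DMSO low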
TLR9-MyD88 inh – blocks human TLR9 binding to MyD88 | inhibition, % at 4.98 µM | hit rate 0.21% among 340,000 | CHO BLA complementation TLR9-MyD88, CCF4 FRET ratio | AID 504734;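 active = inhibition above the mean over all tested compounds plus 3 SD, cut at about 21% in these data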
CHOP inh – CHOP inhibition in unfolded protein response. hit rate 3.8% among 220,000. CHO-K1 CHOP-promoter luciferase, tunicamycin-induced, 15-18 h. AID 2732. inhibition, % at 10 µM;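 active = compounds that reduced the stress-induced luciferase reporter signal by more than about 70% of percent inhibition, limit read from the data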
Of the large screens only hits and unclear results are named; the others gave an inactive call. Many of the other results were omitted from the sample, so hits are more common in it than they were.

CC(=O)Nc1sc(N/N=C\c2cccc(Cl)c2)nc1-c1cccs1	CHOP inh 96
COc1ccc(/C=N/Nc2ccc([N+](=O)[O-])cc2S(=O)(=O)N2CCN(C)CC2)cc1	CHOP inh 71
CC(C)c1nc2sc3c(NCc4ccco4)ncnc3c2c2c1COC(C)(C)C2	CHOP inh 78
O=c1c2cccc(Cl)c2nc2n1Cc1ccccc1-2	none (no result: TLR4-MyD88 BLA)
COc1ccc(/C=N/NC(=O)c2cccc(C(=O)N/N=C/c3ccc(OC)c(OC)c3)n2)cc1OC	none (no result: TLR4-MyD88 BLA, CHOP inh)
COc1ccccc1CNC(=O)c1csc(Cc2ccc(Cl)cc2)n1	CHOP inh 80
O=C1CN(c2nc(-c3ccccc3)c3ccccc3n2)c2ccccc2N1	CHOP inh 77
COc1cc(N/N=C(\C)c2ccc(N)cc2)nc(-c2ccccc2)n1	CHOP inh 81
CCCC(=O)n1nc(-c2ccc(Cl)cc2)nc1SC	CHOP inh 78
C[C@H](CO)N1C[C@H](C)[C@@H](CN(C)S(=O)(=O)c2ccc(C#N)cc2)OCc2cn(nn2)CCCC1=O	none (no result: TLR4-MyD88 BLA, CHOP UPR activ, UPR XBP1 act, CHOP inh)
COc1ccc(NC2=Nc3ccccc3N3C2=Nc2c(c(C)nn2-c2ccc(C)cc2)C3c2cccnc2)cc1 (stereo not drawn)	none
COc1cc(NC(=O)N2CCc3nc(Nc4cc(Cl)cc(Cl)c4)ncc3C2)cc(OC)c1OC	none (no result: TLR4-MyD88 BLA, CHOP UPR activ, UPR XBP1 act, TLR9-MyD88 inh, CHOP inh)
Cc1nnsc1C(=O)N/N=C/c1ccc2ccccc2c1O	CHOP inh 75
O=C(Cn1cnc2ccccc2c1=O)Nc1nnc(SCc2ccc(Cl)cc2)s1	CHOP inh 86 (no result: TLR4-MyD88 BLA)
COc1ccc(CCNc2cc(N3CCN(C(=O)c4ccc(C)cc4)CC3)ccc2[N+](=O)[O-])cc1OC	CHOP inh 79 (no result: NOD2 RIPK2 PPI, TLR9-MyD88 inh)
COc1ccc(-c2nc(-c3ccccc3)c(-c3cc([N+](=O)[O-])ccc3C)[nH]2)cc1O	CHOP inh 74
OCC1(Cc2ccccc2)CCN(Cc2cnc(-c3ccc(Cl)cc3)nc2)CC1	CHOP inh 73
CCn1cc(C(=O)O)c(=O)c2cc(F)c(N3CCN(S(=O)(=O)c4ccc(Br)cc4)CC3)cc21	CHOP inh 76 (no result: NOD2 RIPK2 PPI, TLR9-MyD88 inh)
Cc1c(C(=O)NCCSCc2ccccc2Cl)cccc1[N+](=O)[O-]	none
CCOC(=O)Cn1nnc(-c2ccc(OCC(C)C)cc2)n1	CHOP inh 71
COc1ccc(/C=N/NC(=O)CCCOc2ccc(Cl)cc2Cl)cc1	CHOP inh 85
CC(=O)Nc1ccc2c(c1)nc(CCN1CCN(c3ccccn3)CC1)n2C	none (no result: TLR4-MyD88 BLA, CHOP inh)
O=C(Nc1cccc(S(=O)(=O)Nc2ccc(Cl)cc2)c1)c1cc2c(s1)CCCC2	CHOP inh 76
COc1cc(C)cc(OC)c1OCC(=O)Nc1cc(C)on1	none (no result: TLR4-MyD88 BLA, CHOP inh)
CCOc1ccc(-c2nnn(CC(=O)Nc3cc(OC)ccc3OC)n2)cc1OCC	none
Cc1cccc(NC(=S)N/N=C/c2c[nH]c3ccccc23)c1	CHOP inh 91
Cc1cc(Cl)ccc1Oc1nc(-c2ccccc2)ncc1S(C)(=O)=O	CHOP inh 79
CCCCNC(=O)C(=O)N/N=C/c1ccc(OCC(=O)Nc2cccc(OC)c2)c(OC)c1	CHOP inh 99
Cc1ccccc1OCC(=O)NCC(=O)N/N=C/c1cccc([N+](=O)[O-])c1	none (no result: NOD2 RIPK2 PPI, TLR9-MyD88 inh)
CC1=C/C(=N\Nc2ccccc2[N+](=O)[O-])CC(C)(C)C1	none
COc1cc(/C=C2\SC(=S)N(NC(=O)c3cccnc3)C2=O)ccc1O	none (no result: TLR4-MyD88 BLA)
CS(=O)(=O)N(CC(=O)N1CCOCC1)c1ccccc1	none (no result: TLR4-MyD88 BLA, CHOP inh)
CC1=C(C(=O)OC(C)C)C(c2ccccc2Cl)CC(=O)N1 (stereo not drawn)	CHOP inh 76.4
CCCn1cnc2c(c1=O)c1nc3ccccc3nc1n2CCC1=CCCCC1	CHOP inh 84 (no result: NOD2 RIPK2 PPI, CHOP UPR activ, UPR XBP1 act, TLR9-MyD88 inh)
CC(=O)Nc1ccc(NC(=O)c2ccc(NS(=O)(=O)c3cc(C(C)(C)C)cc(C)c3C)cc2)cc1	CHOP inh 76
COC(=O)[C@]12CCCCC=C1N(Cc1cccc3ccccc13)C(=O)[C@H](CC(=O)NCc1ccc(C)o1)C2	none (no result: TLR4-MyD88 BLA, CHOP UPR activ, UPR XBP1 act, TLR9-MyD88 inh, CHOP inh)
CSc1nc(-c2ccc(Cl)cc2)nn1S(=O)(=O)c1ccc(Cl)cc1	CHOP inh 72
CCCCCCCCNc1ncnc2ccccc12	CHOP inh 81
COc1ccc(NC(=O)CSc2nc3ccccc3c3nc4ccccc4n23)cc1	none (no result: CHOP UPR activ, UPR XBP1 act)
N#C/C(C(=O)N1CCOCC1)=c1/s/c(=C\c2ccccn2)c(=O)n1-c1ccccc1	none
CC1CC(C)(C)CC2(C1)NC(=O)N(CC(=O)OCC(=O)Nc1cc(S(=O)(=O)N3CCCCC3)ccc1Cl)C2=O (stereo not drawn)	none (no result: TLR4-MyD88 BLA, CHOP UPR activ, UPR XBP1 act, CHOP inh)
CCN(CC)Cc1ccccc1CNC(=O)c1cccc(S(=O)(=O)Nc2ccc3c(c2)OCO3)c1	none (no result: TLR4-MyD88 BLA, CHOP inh)
Clc1cc(Br)ccc1OCCOCCOc1cccc2cccnc12	CHOP inh 71
Cc1[nH]c2ccccc2c1CCNC(=O)c1ccc2c(c1[N+](=O)[O-])C(=O)c1ccccc1C2=O	none
Cc1cccc(C)c1NC(=O)CSc1nc2ccccc2c(=O)[nH]1	CHOP inh 71
COc1ccc(NC(=O)c2sc3ncn(CC(=O)N4CCCCC4)c(=O)c3c2C)cc1OC	none (no result: TLR4-MyD88 BLA, CHOP inh)
CCOC(=O)c1cnc2c(OC)cccc2c1N1CCN(c2ccccc2OC)CC1	none
CN(C)C(CNS(=O)(=O)c1ccc(Cl)cc1F)c1ccco1 (stereo not drawn)	none (no result: TLR4-MyD88 BLA, CHOP inh)
Cc1nn(-c2ccc3ccccc3c2)c(=O)c2ccccc12	none
O=C(Cn1cc2c(n1)CCCC2)NC1CCN(Cc2ccccc2)CC1	CHOP inh 82
CCn1c2ccccc2c2cc(NC(=O)c3coc(=O)c(Br)c3)ccc21	CHOP UPR activ 100, UPR XBP1 act 73 (no result: TLR4-MyD88 BLA, TLR9-MyD88 inh)
CCC1(C2C=COC=C2)NC(=O)NC1=O (stereo not drawn)	none (no result: TLR4-MyD88 BLA, CHOP UPR activ, UPR XBP1 act, TLR9-MyD88 inh, CHOP inh)
CC(C)(C)C1=NN(C(=O)c2ccccc2)C(O)(C(C)(C)C)C1 (stereo not drawn)	none
O=C(CSc1nnc(SCc2ccc(Cl)cc2)s1)N/N=C/c1c[nH]c2ccccc12	CHOP inh 92 (no result: CHOP UPR activ, UPR XBP1 act)
O=C1/C(=C/c2ccc([N+](=O)[O-])cc2)Oc2cc(O)ccc21	none (no result: TLR4-MyD88 BLA, CHOP inh)
Cc1ccn2cc(-c3cccc(NC(=O)C(C)C)c3)nc2c1	none
CCn1c(CC(=O)Nc2ccc(C)c(Cl)c2)nnc1SCC(=O)Nc1nc(C)cs1	CHOP inh 79
Cc1nnc(SCC(=O)Nc2nc3c(s2)CC(C)CC3)s1 (stereo not drawn)	CHOP inh 84
CCOC(=O)/C=c1\s/c(=C\c2ccc3c(c2)OCCO3)c(=O)n1CC(=O)NCC1CCCO1 (stereo not drawn)	CHOP inh 86
O=C(COc1cccc(Oc2ccccc2)c1)Nc1ccc(SC(F)F)cc1	none
O=C(Oc1ccccc1Cl)C1CCN(C(=O)c2ccc(F)cc2)CC1	none (no result: TLR4-MyD88 BLA, CHOP inh)
CCCCN1C(=O)N(C)C2NC(=S)NC21 (stereo not drawn)	none (no result: TLR4-MyD88 BLA, TLR9-MyD88 inh)
COc1cc(/C=C2\SC(c3ccc(C)cc3)=NC2=O)ccc1O	CHOP inh 86.2
